# Measurements reported in PubChem BioAssay.
# Values without a mark were called inactive. Results filed as inconclusive are left out. The source made the active and inactive calls.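 How the source made its calls, unless noted: active means cell viability at or below a set limit in both duplicate runs, the limit being the all-compound median minus 4 SD (cut at about 23% in these data, passing the limit was not always enough); inconclusive means no clear call, values can overlap the other calls; inactive means the rest.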
# Columns and labels:
# [1] = OD615 S. cerevisiae growth inhibition, permissive medium, pilot counter-assay, permissive growth control for S. cerevisiae lifespan shortening project (AID 705;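 active means growth inhibition above 25% in both replicates, a cutoff set 3 SD above the mean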); conditions: OD615, 24 h, at 10 µM, hits give high values
# Outline: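 Material: engineered DeaD yeast; compound dosing: one dose 10 µM, DMSO 0.25% final; measure: yeast growth inhibition indicated by reduced 24 h OD615; detection: OD615 turbidity read; incubation: cells pre-grown 4 h, then 24 h compound exposure, 30 °C humidified; medium: permissive synthetic complete medium with raffinose and galactose carbon sources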
# [2] = Restrictive medium S. cerevisiae growth inhibition, OD615, pilot screen of yeast lifespan reduction project, restrictive growth control (AID 706;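 active means growth inhibition above a set limit, 3 SD over mean compound inhibition, in both replicates, cut at about 43% in these data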;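 further: modified DeaD lifespan yeast strain shifted to restrictive glucose medium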); conditions: OD615, 48 h, at 10 µM, hits give high values
# Outline: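 material = engineered S. cerevisiae DeaD strain | medium = glucose-based CSMM-D restrictive medium | times = 4 h pre-incubation, 48 h exposure at 30 °C | technique = OD615 absorbance reading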
# [3] = viability gain of MRP-1-high H69AR cells under doxorubicin, pilot screen, MRP-1 activator project, CellTiter-Glo, duplicate (AID 807;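 active means viability increase at or above a cutoff of the median across tested compounds plus 3 SD, cut at about 8.5% in these data, passing the limit was not always enough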;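 further: compound pretreatment 18-22 h then 72 h combined with doxorubicin; 0% = doxorubicin alone and 100% = vehicle without doxorubicin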); conditions: H69AR viability with doxorubicin, CellTiter-Glo luminescence; at 10 µM; hits give high values
# [4] = growth suppression of beta-catenin knockout HCT116, pilot screen, human colon tumor cells (AID 823); conditions: CellTiter-Glo, 60 h, at 10 µM, hits give low values;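 further: 0% = wells killed by 20 µM Hyamine and 100% = untreated DMSO cell wells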
# [5] = growth suppression of PTEN-deleted HCT116, pilot screen, cell-based, HCT116 clonal line, CellTiter-Glo (AID 824;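 active means viability at or below 27.92% in each of two runs, the all-compound median minus 4 SD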;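 further: 0% = 20 µM Hyamine control and 100% = vehicle cell control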); conditions: 60 h, at 10 µM, hits give low values
# [6] = inhibitors of the yeast RAM network, pilot screen, dse1pr::URA3 reporter, 5-FOA selection (AID 869;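 active means inhibition over a set limit, the all-compound mean plus 3 SD, in both replicate runs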;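 further: 0% = DMSO wells with no growth and 100% = 10 µM 1-NA-PP1 with full growth; RAM network block rescues cells from 5-FOA so hits raise OD615 growth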); conditions: S. cerevisiae dse1pr::URA3 5-FOA growth, OD615, 2 d; at 10 µM; hits give high values; strain carries analog-sensitive mutant Cbk1 kinase
# [7] = RAM signaling pathway blockade in yeast – S. cerevisiae, Pdr1DBD-CYC8 efflux-inhibited sensitized strain, primary screen (AID 1298;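 active means RAM network inhibition above 8.4% in each of two replicates, 3 SD over the compound average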;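 further: 0% = DMSO untreated cells without growth and 100% = 10 µM 1-NA-PP1 full growth; higher means more yeast growth rescued from 5-FOA killing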); conditions: S. cerevisiae cbk1-as DSE1-URA3 strain, 5-FOA growth OD615, 2 d; at 50 µM; hits give high values
Structure (SMILES),growth inhibition [1],growth inhibition [2],viability increase [3],viability [4],viability [5],inhibition [6],RAM network inhibition [7]
COc1cc2[nH]c(=O)n(CCCCCC(=O)NCCCN3CCOCC3)c(=O)c2cc1OC,-9.12%,-24.8%,-1.27%,97.8%,89.6%,0.585%,-0.68%
Cn1nc(-c2ccc(Cl)cc2)c2cc(C(=O)N3CCN(C(=O)c4ccco4)CC3)sc21,5.26%,15.6%,-6.46%,66.6%,66.2%,0.755%,4.92%
Cc1cc(NC(=O)c2ccccc2)sc1C,-5.22%,3.02%,-3.69%,70.7%,70%,-1.59%,-1.89%
O=C(NCCOC(=O)c1ccc(C(=O)OCCNC(=O)c2ccccc2)o1)c1ccccc1,4.22%,13.6%,0.02%,100%,103%,1.25%,6.33%
COc1ccc(OC)c(CCNC(=O)Cn2sc3nc(C)cc(C)c3c2=O)c1,18.3%,70.4% (active),-8.04%,2.27% (active),4.4% (active),1.38%,11.3%
CC(NC(=O)c1cccnc1)C(c1cccs1)N1CCN(C)CC1 (configuration not stated),-4.91%,5.15%,0.3%,98.2%,95%,0.955%,4.79%
O=C1CC(c2ccc(S(=O)(=O)NC3CC3)cc2)CN1 (configuration not stated),-9.26%,-7.47%,-2.08%,110%,103%,0.075%,-0.6%
O=C1c2ccccc2C(O)N1Cc1ccccc1Cl (configuration not stated),-1.72%,-0.325%,-1.74%,93.7%,81.2%,2.76%,1.48%
O=C(NCc1ccc(F)cc1)C1CCC(=O)N1CCc1ccccc1 (configuration not stated),-5.54%,7.93%,-0.77%,96.4%,93.2%,0.22%,-1.59%
COC(=O)CN(c1ccc(C(C)C)cc1)S(=O)(=O)c1c(C)[nH]c(=O)[nH]c1=O,-0.6%,11.3%,-2.38%,88.8%,94.6%,2.21%,2.71%
CN(C)c1nc(Oc2ccc(C(=O)OCC(=O)Nc3ccccc3)cc2)nc(N(C)C)n1,5.09%,5.01%,-3.31%,95.6%,94.3%,2.15%,1.24%
O=C(O)CCc1n[nH]c(=S)[nH]c1=O,-5.76%,-17.3%,-1.6%,102%,106%,0.76%,-0.69%
CCOc1ccccc1NC(=O)CN1C(=O)COc2ccc(Cl)cc21,-16.8%,-11.8%,-1.27%,91.7%,84.2%,4.02%,5.69%
O=C(CC(c1ccccc1)c1ccccc1)NCCO,-6.53%,-4.9%,0.49%,100%,96.1%,2.24%,5.36%
Cc1c(C(=O)N2CCC(C(N)=O)CC2)sc(N)c1C#N,-12.1%,-8.07%,-0.41%,94.7%,99.1%,2.91%,9.2%
COCC(C)N=Cc1c(O)[nH]c2ccccc12 (configuration not stated),0.585%,1.21%,-2.38%,92.1%,97.5%,0.82%,-1.18%
O=C(Cc1c(F)cccc1Cl)c1ccc(O)cc1O,-10.5%,-0.825%,-0.88%,99.8%,100%,0.3%,-1.74%
COc1cccc(-c2nc(CS(=O)(=O)CC(=O)NCc3ccccc3OC)c(C)o2)c1,5.72%,2.59%,-1.62%,95.9%,89.1%,1.55%,3.2%

Structure (SMILES),growth inhibition [1],growth inhibition [2],viability increase [3],viability [4],viability [5],inhibition [6],RAM network inhibition [7]
Cn1cccc1Cc1nnc(SCC(=O)N2CCCCCC2)n1CCc1ccccc1,10%,25.7%,-1.8%,95.2%,96.1%,2.48%,2.94%
CN(C)c1nc(-c2ccccc2)c2cnn(Cc3ccccc3)c2n1,-12.5%,-3.25%,-4.48%,83.8%,75.9%,1.59%,6.82%
CCC(C)Sc1nc2c([nH]c3ccccc32)c(=O)n1C (configuration not stated),-16.9%,-15.8%,-4.85%,72.4%,70.6%,2.48%,3.48%
Cc1ccc(S(=O)(=O)N(C)CCCC(=O)Nc2ccncc2)cc1,-2.16%,-6.8%,-0.64%,79.4%,79%,0.13%,1.94%
COc1ccccc1N1CCN(C(=O)c2sc3nc(-c4ccc(F)cc4)cn3c2C)CC1,-6.38%,2.76%,-1.57%,57.6%,58.8%,0.235%,1.42%
CCCCSC1=C(C#N)C(c2ccccc2C)CC(=O)N1 (configuration not stated),-14.2%,3.23%,-2.96%,95.1%,79.6%,1.03%,5.84%
CCOC(=O)C1=C(C)N(C)C(C)=C(C(=O)OCC)C1c1ccccn1,-13.2%,-14.6%,-0.35%,96.2%,91.6%,1.98%,0.62%
COc1ccc(C2C(C(=O)Nc3cccc(C)n3)c3ccccc3C(=O)N2C)cc1OC (configuration not stated),5.62%,5.49%,-1.04%,103%,99.6%,-0.04%,3.5%
CCOC(=O)N1CCN(C(=O)c2cc3c(-c4ccc(Cl)cc4)nn(C)c3s2)CC1,-5.13%,4.77%,-6.02%,55.8%,49.2%,0.47%,1.8%
CC(CN(C)Cc1ccccc1)OC(=O)C1COc2ccccc2O1 (configuration not stated),-9.66%,6.59%,0.39%,101%,102%,1.3%,2.25%
Cc1nnc(Sc2nc3c(c(=O)[nH]c(=O)n3C)n2Cc2ccccc2)s1,-11.6%,-12.4%,-0.33%,101%,103%,1.61%,0.73%
CCOC(=O)Cn1c(=O)oc2cc(S(=O)(=O)N(C)Cc3ccco3)ccc21,-13.2%,-14%,-4.08%,99.9%,94.1%,3.37%,4.56%
COc1cccc(C(=O)NCC(c2cccnc2)N2CCN(c3ccccc3OC)CC2)c1 (configuration not stated),1.37%,-13.1%,-2.58%,84.3%,78%,1.87%,1.46%
C=C(Br)Cn1c(CC(C)C)nc2ccccc21,13.3%,-14.3%,-4.96%,85.1%,83.7%,0.265%,4.37%
Brc1ccc(OCCOCCN2CCOCC2)cc1,-13.4%,-8.66%,2.95%,91.7%,93%,0.12%,1.24%
COc1ccc(-n2ncc3c(N4CCCCC4)ncnc32)cc1,-12.2%,0.385%,-3.57%,67.8%,57.1%,1.78%,-1.99%
CCC1(C)C2(C#N)C(N)=NC(OC)(OC)C12C#N (configuration not stated),-5.98%,-10.1%,-0.83%,106%,99.3%,1.41%,2.07%
CCC(=O)N=c1sc2c(OC)ccc(OC)c2n1C,-7.02%,-7.99%,-4.85%,92.4%,91.2%,1.68%,2.04%
